Reference: ChEMBL document CHEMBL1157306, “Capisterones A and B, which enhance fluconazole activity in Saccharomyces cerevisiae, from the marine green alga Penicillus capitatus” (J Nat Prod, 2006)
Activity calls are given as the source filed them. No cut-off for these calls is given here.

Legend:
Saccharomyces cerevisiae [1] = experiment: Potentiation of fluconazole-induced antifungal activity against null pump Saccharomyces cerevisiae DSY 390 assessed as fractional inhibitory concentration at 12.8 uM; assay type: functional
How it was run: (§1)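 Fluconazole dose-response curves were run alone and with a fixed concentration of second agent (22.5, 6.0 or 12.8 μM). Strains were S. cerevisiae null pump DSY 390 and DSY 415 overexpressing C. albicans CDR1 or MDR1. Growth inhibition was the read-out, and the fractional inhibitory concentration was derived from it.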

Saccharomyces cerevisiae [2] = experiment: Potentiation of fluconazole-induced antifungal activity against Saccharomyces cerevisiae DSY 415 overexpressing Candida albicans CDR1 assessed as fractional inhibitory concentration at 12.8 uM; assay type: functional; how it was run: as §1
Saccharomyces cerevisiae [3] = experiment: Potentiation of fluconazole-induced antifungal activity against Saccharomyces cerevisiae DSY 415 overexpressing Candida albicans MDR1 assessed as fractional inhibitory concentration at 12.8 uM; assay type: functional; how it was run: as §1
Candida albicans = experiment: Antifungal activity against Candida albicans; assay type: functional, organism-based
Nakaseomyces glabratus = experiment: Antifungal activity against Candida glabrata; assay type: functional, organism-based
Pichia kudriavzevii = experiment: Antifungal activity against Candida krusei; assay type: functional, organism-based
Cryptococcus neoformans = experiment: Antifungal activity against Cryptococcus neoformans; assay type: functional, organism-based
Aspergillus fumigatus = experiment: Antifungal activity against Aspergillus fumigatus; assay type: functional, organism-based
KB = experiment: Cytotoxicity against human KB cells; assay type: functional, cell-based
How it was run: (§2)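 Human cancer cell lines (KB, SK-MEL, BT-549, SK-OV-3) tested alongside non-cancerous Vero cells, with test agent concentrations up to 35 μM.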

SK-MEL = experiment: Cytotoxicity against human SK-MEL cells; assay type: functional, cell-based; how it was run: as §2
BT-549 = experiment: Cytotoxicity against human BT549 cells; assay type: functional, cell-based; how it was run: as §2
SK-OV-3 = experiment: Cytotoxicity against human SKOV3 cells; assay type: functional, cell-based; how it was run: as §2
Vero = experiment: Cytotoxicity against african green monkey Vero cells up to 35 uM; assay type: cell-based; conditions: chlorocebus sabaeus
Saccharomyces cerevisiae [4] = experiment: Antifungal activity against Saccharomyces cerevisiae DSY 415 overexpressing Candida albicans MDR1 at 67.4 uM; assay type: functional, organism-based
Saccharomyces cerevisiae [5] = experiment: Antifungal activity against null pump Saccharomyces cerevisiae DSY 390 at 67.4 uM; assay type: functional, organism-based
Saccharomyces cerevisiae [6] = experiment: Antifungal activity against Saccharomyces cerevisiae DSY 415 overexpressing Candida albicans MDR1 at 12.8 uM; assay type: functional, organism-based
Saccharomyces cerevisiae [7] = experiment: Antifungal activity against null pump Saccharomyces cerevisiae DSY 390 at 12.8 uM; assay type: functional, organism-based
Saccharomyces cerevisiae [8] = experiment: Antifungal activity against Saccharomyces cerevisiae DSY 415 overexpressing Candida albicans CDR1; assay type: functional, organism-based
How it was run: (§3)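 Growth inhibition of S. cerevisiae strains with efflux pumps overexpressed (CDR1 or MDR1, DSY 415) or no pump (DSY 390) was measured across a dose range of test agent alone. IC50 was read from the dose-response curves.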

Saccharomyces cerevisiae [9] = experiment: Antifungal activity against Saccharomyces cerevisiae DSY 415 overexpressing Candida albicans MDR1; assay type: functional, organism-based; how it was run: as §3
Saccharomyces cerevisiae [10] = experiment: Antifungal activity against null pump Saccharomyces cerevisiae DSY 390; assay type: functional, organism-based; how it was run: as §3
Saccharomyces cerevisiae [11] = experiment: Antifungal activity against Saccharomyces cerevisiae DSY 415 overexpressing Candida albicans CDR1 at 67.4 uM; assay type: functional, organism-based
Saccharomyces cerevisiae [12] = experiment: Antifungal activity against Saccharomyces cerevisiae DSY 415 overexpressing Candida albicans CDR1 at 12.8 uM; assay type: functional, organism-based
Saccharomyces cerevisiae [13] = experiment: Potentiation of fluconazole-induced antifungal activity against Saccharomyces cerevisiae DSY 415 overexpressing Candida albicans CDR1 assessed as fractional inhibitory concentration at 22.5 uM; assay type: functional; how it was run: as §1
Saccharomyces cerevisiae [14] = experiment: Potentiation of fluconazole-induced antifungal activity against Saccharomyces cerevisiae DSY 415 overexpressing Candida albicans MDR1 assessed as fractional inhibitory concentration at 22.5 uM; assay type: functional; how it was run: as §1
Saccharomyces cerevisiae [15] = experiment: Potentiation of fluconazole-induced antifungal activity against null pump Saccharomyces cerevisiae DSY 390 assessed as fractional inhibitory concentration at 22.5 uM; assay type: functional
How it was run: (§4)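 Pump-null S. cerevisiae DSY 390 was run in parallel with strains overexpressing C. albicans CDR1 or MDR1 efflux pumps. Growth-inhibition dose-response curves were recorded for fluconazole alone and for fluconazole with a fixed modulator concentration (22.5 or 6.0 μM). The interaction was expressed as a fractional inhibitory concentration (FIC) index.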

Saccharomyces cerevisiae [16] = experiment: Potentiation of fluconazole-induced antifungal activity against Saccharomyces cerevisiae DSY 415 overexpressing Candida albicans CDR1 assessed as fractional inhibitory concentration at 6.03 uM; assay type: functional; how it was run: as §1
Saccharomyces cerevisiae [17] = experiment: Potentiation of fluconazole-induced antifungal activity against Saccharomyces cerevisiae DSY 415 overexpressing Candida albicans MDR1 assessed as fractional inhibitory concentration at 6.03 uM; assay type: functional; how it was run: as §1
Saccharomyces cerevisiae [18] = experiment: Potentiation of fluconazole-induced antifungal activity against null pump Saccharomyces cerevisiae DSY 390 assessed as fractional inhibitory concentration at 6.03 uM; assay type: functional; how it was run: as §4

Row | SMILES | Activity (Candida albicans) | Activity (Nakaseomyces glabratus) | Activity (Pichia kudriavzevii) | Activity (Cryptococcus neoformans) | Activity (Aspergillus fumigatus) | Activity (KB) | Activity (SK-MEL) | Activity (BT-549) | Activity (SK-OV-3) | Activity (Vero) | IC50 (Saccharomyces cerevisiae [8]) [µM] | IC50 (Saccharomyces cerevisiae [9]) [µM] | IC50 (Saccharomyces cerevisiae [10]) [µM] | other results
1 | CC(C)[C@@H]1OC(=O)[C@@H](Cc2ccccc2)N(C)C(=O)[C@H](C(C)C)OC(=O)[C@@H](Cc2ccccc2)N(C)C(=O)[C@H](C(C)C)OC(=O)[C@@H](Cc2ccccc2)N(C)C1=O [BEAUVERICIN] | – | – | – | – | – | – | – | – | – | – | – | – | – | FIC50 (Saccharomyces cerevisiae [1]): 2.67; FIC50 (Saccharomyces cerevisiae [2]): 0.05; FIC50 (Saccharomyces cerevisiae [3]): 2
2 | CC(=O)OC[C@@]1(COS(=O)(=O)O)C(=O)CC[C@]23C[C@]24CC[C@]2(C)[C@@H]([C@H](C)CC(=O)CC(C)C)CC[C@@]2(C)[C@@H]4CC[C@@H]13 [CAPISTERONE A] | inactive | inactive | inactive | inactive | inactive | inactive | inactive | inactive | inactive | Not Active | > 67 | > 67 | > 67 | Activity (Saccharomyces cerevisiae [4]): inactive; Activity (Saccharomyces cerevisiae [5]): inactive; Activity (Saccharomyces cerevisiae [6]): inactive; Activity (Saccharomyces cerevisiae [7]): inactive; Activity (Saccharomyces cerevisiae [11]): inactive; Activity (Saccharomyces cerevisiae [12]): inactive; FIC50 (Saccharomyces cerevisiae [13]): 0.33; FIC50 (Saccharomyces cerevisiae [14]): 0.08; FIC50 (Saccharomyces cerevisiae [15]): 0.55
3 | CC(C)CC(=O)C[C@@H](C)[C@H]1CC[C@@]2(C)[C@@H]3CC[C@H]4[C@](CO)(COS(=O)(=O)O)C(=O)CC[C@@]45C[C@@]35CC[C@]12C [CAPISTERONE B] | inactive | inactive | inactive | inactive | inactive | inactive | inactive | inactive | inactive | Not Active | 7 | 7 | 7 | FIC50 (Saccharomyces cerevisiae [16]): 0.33; FIC50 (Saccharomyces cerevisiae [17]): 0.15; FIC50 (Saccharomyces cerevisiae [18]): 0.5
